Bioassay records (PubChem)
TAAR1 agonist: human TAAR1 agonism | activation, % at 3 µM | CHO RD-HGA16 TAAR1, Fluo-8 calcium fluorescence; vehicle wells 0%, saturating PEA agonist 100% | 0.99% of 360,000 active | Q96RJ0 | AID 624467;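 active means activation above the mean activation of all test compounds in the run plus 3 SD, cut at about 38% in these data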
Target sequence (Q96RJ0 whole entry, looked up): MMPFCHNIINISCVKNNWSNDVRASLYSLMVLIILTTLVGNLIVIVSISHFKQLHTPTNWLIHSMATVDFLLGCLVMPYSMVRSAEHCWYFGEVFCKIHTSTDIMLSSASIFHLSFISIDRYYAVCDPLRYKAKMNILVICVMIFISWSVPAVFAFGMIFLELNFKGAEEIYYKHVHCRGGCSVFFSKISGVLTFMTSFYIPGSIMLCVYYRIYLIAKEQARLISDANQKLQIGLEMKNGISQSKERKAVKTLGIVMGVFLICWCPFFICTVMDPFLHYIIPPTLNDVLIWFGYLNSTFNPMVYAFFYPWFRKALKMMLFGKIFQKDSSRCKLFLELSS
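System: CHO-derived RD-HGA16 cells with stable Gα16 and human TAAR1. Times: 17-24 h plating, Fluo-8 75 min 37 °C, 30 min RT. Measured by: calcium-sensitive Fluo-8 signal, excitation 470-495, emission 515-575 nm. Read-out basis: % activation relative to PEA EC100 response. Control set: DMSO and PEA EC100. Repeats: no replicates (n 1).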
CHRM4 PAM: positive allosteric modulators of human muscarinic M4 receptor. P08173. CHO-K1 hM4/Gqi5, Fluo-8 calcium fluorescence, ACh EC20; 0% = ACh EC20, 100% = maximal ACh. activation, % at 3 µM. 0.4% of 360,000 active. AID 624126;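 active means activation above its plate's cutoff, the mean activation of sample wells plus 3 SD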
M4 ag: agonists of human muscarinic M4 receptor (CHRM4). P08173. 0.14% of 360,000 active. activation, % at 3 µM. CHO-K1 hM4/Gqi5, Fluo-8 calcium fluorescence; vehicle 0%, full acetylcholine response 100%. AID 624127;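 active means activation above the run mean over all test wells plus 3 SD, cut at about 32% in these data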;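 further: peak over basal fluorescence ratio per well then scaled between controls; 0% = DMSO wells and 100% = acetylcholine at EC100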
CHRM4 antagonist: blocks acetylcholine activation of human M4 receptor | P08173 | CHO-hM4 cells, ACh EC80, Fluo-8 calcium fluorescence | inhibition, % at 3 µM | 0.73% of 360,000 active | AID 624125;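 active means inhibition above its plate's cutoff, the mean inhibition of sample wells plus 3 SD, cut at about 27% in these data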;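 further: 0% = acetylcholine EC80 with DMSO and 100% = DMSO without agonist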
TAAR1 antag: human TAAR1 antagonism. Q96RJ0. 1.5% of 360,000 active. CHO RD-HGA16 TAAR1, Fluo-8 calcium fluorescence, antagonist. inhibition, % at 3 µM;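 active means inhibition above a per-plate cutoff, the mean inhibition of test compounds on that plate plus 3 SD, cut at about 49% in these data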;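 further: 0% = DMSO plus EC80 beta-PEA response and 100% = DMSO alone without agonist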
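System: CHO RD-HGA16 cells bearing hTAAR1. Reagent: EC80 β-phenethylamine stimulus. Schedule: seeding 17-24 h prior, 75-min 37 °C, 30-min RT dye loading. Signal: Fluo-8 intracellular calcium dye fluorescence, real-time kinetic reads. Read-out: % inhibition from peak post-agonist over basal fluorescence ratio. Benchmarks: vehicle wells and EC80 agonist wells. Replicates: n of 1.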
TAAR1 ag conf: human TAAR1 agonism, confirmed; shares compounds with TAAR1 agonist; CHO RD-HGA16 TAAR1, Fluo-8 calcium fluorescence; scaled: DMSO 0%, maximal phenethylamine 100%; activation, % at 3 µM; 82% of 2,400 active;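 active means activation above a cutoff set at the run's mean compound activation plus 3 SD, cut at about 39% in these data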
Ga16 nonsel ag: counter-screen for TAAR1 agonists: nonselective agonists in parental cells; AID 651787; activation, % at 3 µM; CHO-Ga16 parental, Fluo-8 calcium fluorescence; normalized to maximal ATP response, DMSO zero; shares compounds with TAAR1 agonist; 50% of 2,400 active;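 active means activation above the run cutoff, the mean activation over all tested wells plus 3 SD, cut at about 12% in these data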;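 further: 0% = DMSO wells and 100% = maximal ATP response on the peak over basal ratio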
TAAR1 desensitize: counter-screen for human TAAR1 agonists: agonists that desensitize TAAR1; shares compounds with TAAR1 agonist; CHO RD-HGA16 hTAAR1, Fluo-8 calcium, beta-PEA response inhibition; inhibition, % at 3 µM; 46% of 2,400 active;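 active means inhibition above the run cutoff, the mean inhibition of all test compounds plus 3 SD, cut at about 49% in these data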;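 further: beta-PEA stimulus applied at its EC80; loss of beta-PEA calcium signal after compound pretreatment read as receptor desensitization; 0% = DMSO with beta-PEA at EC80 and 100% = DMSO alone without agonist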
Ga16 antag count: nonselective Ga16 antagonism, counter-screen | shares compounds with TAAR1 agonist | CHO-Ga16 ATP-induced calcium, Fluo-8 fluorescence | inhibition, % at 3 µM | 39% of 2,400 active | AID 651952;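 active means inhibition above the plate's mean compound inhibition plus 3 SD, computed per plate, cut at about 22% in these data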;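 further: 0% = EC80 ATP with DMSO and 100% = DMSO wells without ATP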
Numbers without * were called inactive; · = no result given. Shown are actives, neighbours in structure and some others; about 3% of the full set was active somewhere.

SMILES	TAAR1 agonist	CHRM4 PAM	M4 ag	CHRM4 antagonist	TAAR1 antag	TAAR1 ag conf	Ga16 nonsel ag	TAAR1 desensitize	Ga16 antag count
COc1ccccc1CCn1cnc(-c2ccccc2OC)c1C(C)C	51.9*	·	·	·	29.0	79.1*	6.9	59.7*	13.6
CCCc1c(-c2ccccc2Br)ncn1Cc1ccccc1OC	2.2	-5.4	6.1	-14.1	10.0	·	·	·	·
NC(=O)N/N=C/c1c(F)c(F)c(F)c(F)c1F	7.2	2.8	0.6	-7.2	10.3	·	·	·	·
COc1ccnc(Oc2ccc(F)cc2)c1C(=O)N/C=N/OCc1ccccc1	9.7	-7.0	17.9	0.1	10.1	·	·	·	·
Cc1cc(C)nc(NS(=O)(=O)c2ccc(NC(=O)C3(c4ccc([N+](=O)[O-])cc4)CCCC3)cc2)n1	63.0*	-3.2	10.8	7.8	37.5	102.3*	39.2*	63.6*	35.8*
O=C(N[C@H](C(=O)N1CCC[C@H]1C(=O)NC1CCCC1)C1CCCCC1)c1ccc(Cl)cc1Cl	-1.3	·	·	·	-14.2	·	·	·	·
CC1C(=O)N2CCCc3cc(S(=O)(=O)NCCc4ccccc4)cc1c32 (stereo unspecified)	51.5*	-5.3	14.4	9.2	-3.5	66.7*	7.0	24.7	17.2
O=C(CSC1=NS(=O)(=O)c2ccccc2N1)NCCc1ccccc1	88.9*	4.5	0.5	7.3	71.2*	89.2*	7.1	74.9*	5.1
CN1/C(=C\C=C2/C(=O)Oc3ccccc3C2=O)C(C)(C)c2ccccc21	612.2*	·	·	·	104.6*	330.6*	356.6*	106.6*	102.8*
C[C@H](CO)N1C[C@H](C)[C@H](CN(C)S(=O)(=O)c2ccccc2)Oc2c(NS(C)(=O)=O)cccc2C1=O	13.2	9.1	1.7	-2.4	-1.5	·	·	·	·
COc1cc(Cl)c(CNC[C@H]2O[C@@H](n3cnc4c(=O)[nH]c(N)nc43)[C@H](O)[C@@H]2O)c(Cl)c1O	1.0	1.2	1.1	1.8	-6.9	·	·	·	·
O=C(CCCN=C1NS(=O)(=O)c2ccccc21)OCC(=O)c1ccc(F)cc1	67.3*	2.4	14.7	-9.2	30.5	85.8*	33.2*	33.5	29.6*
COc1ccc(CNC(=O)Nc2nc(C(N)Cc3ccc(F)cc3)cs2)cc1 (stereo unspecified)	57.0*	-4.7	18.0	18.8	58.7*	70.4*	33.9*	66.1*	59.0*
O=C(c1ccc([N+](=O)[O-])cc1)N(Cc1ccc(Cl)cc1)N1C(=O)CCCC1=O	2.2	2.7	2.5	2.5	16.9	·	·	·	·
O=C(NCc1ccccc1)c1onc(CSc2ccc(Cl)cc2)c1C(=O)NCC1CC1	6.7	4.0	3.7	-7.8	-0.4	·	·	·	·
Cc1ccccc1-n1c(=O)cc(N2CCc3ccccc3C2)[nH]c1=O	92.0*	-0.7	-0.2	6.7	54.1*	96.7*	3.2	79.5*	7.2
COc1ccc(S(=O)(=O)N2CCOC2CNC(=O)C(=O)NCCc2ccccc2)cc1OC (stereo unspecified)	19.9	-1.6	7.6	-4.3	-3.0	·	·	·	·
O=C(NC1CCCC1)[C@@H]1CCCN1C(=O)[C@@H](NC(=O)N1CCOCC1)c1ccccc1	1.6	·	·	·	-18.5	·	·	·	·
O=C(NCCc1ccccc1)C(=O)NCC1OCCN1S(=O)(=O)c1ccccc1 (stereo unspecified)	80.1*	5.3	1.3	-6.0	30.0	78.2*	0.5	63.5*	5.5
COc1ccc(C2SCCN2C(=S)Nc2ccc(Cl)cc2)cc1 (stereo unspecified)	27.9	10.7	2.1	-9.1	14.7	·	·	·	·
O=C(O)C1CC(=O)N(CCc2ccccc2)C1 (stereo unspecified)	43.7*	6.4	0.4	4.7	16.8	71.7*	3.2	0.1	5.9
